{"source": "ChEMBL document CHEMBL5724801", "about": "“EUbOPEN Chemogenomics Library - Multiplex” (2024)", "system": "U2OS", "assay": "Multiplex assay against U2OS", "format": "toxicity, cell-based", "conditions": "human", "how_it_was_run": "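Phenotypes for tubulin, mitochondrial mass and membrane permeability are expressed as per cents of healthy-nucleus cells. Cells were stained live at seeding with Hoechst33342, BioTracker Green Microtubule Cytoskeleton Dye, MitoTracker Red and Annexin V Alexa Fluor 680, then imaged after compound addition on a CQ1 microscope at 37°C and 5% CO2. Machine-learning gating in CellPathfinder separated Hoechst high-intensity objects from normal cells, divided normal cells by nuclear state (healthy, pyknosed, fragmented) and divided pyknosed cells into mitotic or apoptotic.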", "key": {"[1]": {"conditions": "12 h, 1 µM, compound concentration 1 uM"}, "[2]": {"conditions": "12 h, 10 µM, compound concentration 10 uM"}, "[3]": {"conditions": "24 h, 1 µM, compound concentration 1 uM"}, "[4]": {"conditions": "24 h, 10 µM, compound concentration 10 uM"}, "[5]": {"conditions": "48 h, 1 µM, compound concentration 1 uM"}, "[6]": {"conditions": "48 h, 10 µM, compound concentration 10 uM"}}, "note": "Values joined by “and” are separate entries in the source; they are usually repeats but may differ in a detail not shown here. Equal values may be shown once.", "data": [{"smiles": "Cn1cnc(-c2cnc(O[C@H]3CCN(C(=O)Cc4ccc(OC(F)(F)F)cc4)C[C@H]3F)c(C(N)=O)c2)c1", "values": [{"measurement": "Population Apoptotic (%)", "setting": "[1]", "result": "46.88% and 25%"}, {"measurement": "Population Healthy Nuclei (%)", "setting": "[1]", "result": "91.05% and 84.18%"}, {"measurement": "Population Hoechst High Intensity Objects (%)", "setting": "[1]", "result": 0, "unit": "%"}, {"measurement": "Population Mitotic Cells (%)", "setting": "[1]", "result": "53.12% and 75%"}, {"measurement": "Population Normal (%)", "setting": "[1]", "result": 100, "unit": "%"}, {"measurement": "Population Pyknosed Nuclei (%)", "setting": "[1]", "result": "8.42% and 13.56%"}, {"measurement": "Population Apoptotic (%)", "setting": "[2]", "result": "38.46% and 23.33%"}, {"measurement": "Population Healthy Nuclei (%)", "setting": "[2]", "result": "82.47% and 74.67%"}, {"measurement": "Population Hoechst High Intensity Objects (%)", "setting": "[2]", "result": "0.26% and 0%"}, {"measurement": "Population Mitotic Cells (%)", "setting": "[2]", "result": "61.54% and 76.67%"}, {"measurement": "Population Normal (%)", "setting": "[2]", "result": "99.74% and 100%"}, {"measurement": "Population Pyknosed Nuclei (%)", "setting": "[2]", "result": "16.75% and 20%"}, {"measurement": "Population Apoptotic (%)", "setting": "[3]", "result": "37.74% and 45.16%"}, {"measurement": "Population Healthy Nuclei (%)", "setting": "[3]", "result": "89.71% and 85.37%"}, {"measurement": "Population Hoechst High Intensity Objects (%)", "setting": "[3]", "result": "0.17% and 0%"}, {"measurement": "Population Mitotic Cells (%)", "setting": "[3]", "result": "62.26% and 54.84%"}, {"measurement": "Population Normal (%)", "setting": "[3]", "result": "99.83% and 100%"}, {"measurement": "Population Pyknosed Nuclei (%)", "setting": "[3]", "result": "9.09% and 12.6%"}, {"measurement": "Population Apoptotic (%)", "setting": "[4]", "result": "46.15% and 28.21%"}, {"measurement": "Population Healthy Nuclei (%)", "setting": "[4]", "result": "86.69% and 75.26%"}, {"measurement": "Population Hoechst High Intensity Objects (%)", "setting": "[4]", "result": "0% and 0.51%"}, {"measurement": "Population Mitotic Cells (%)", "setting": "[4]", "result": "53.85% and 71.79%"}, {"measurement": "Population Normal (%)", "setting": "[4]", "result": "100% and 99.49%"}, {"measurement": "Population Pyknosed Nuclei (%)", "setting": "[4]", "result": "12.36% and 20.1%"}, {"measurement": "Population Apoptotic (%)", "setting": "[5]", "result": "32.56% and 44.19%"}, {"measurement": "Population Healthy Nuclei (%)", "setting": "[5]", "result": "89.01% and 86.44%"}, {"measurement": "Population Hoechst High Intensity Objects (%)", "setting": "[5]", "result": "0% and 0.24%"}, {"measurement": "Population Mitotic Cells (%)", "setting": "[5]", "result": "67.44% and 55.81%"}, {"measurement": "Population Normal (%)", "setting": "[5]", "result": "100% and 99.76%"}, {"measurement": "Population Pyknosed Nuclei (%)", "setting": "[5]", "result": "7.88% and 10.41%"}, {"measurement": "Population Apoptotic (%)", "setting": "[6]", "result": "53.41% and 48.57%"}, {"measurement": "Population Healthy Nuclei (%)", "setting": "[6]", "result": "86.7% and 85.71%"}, {"measurement": "Population Hoechst High Intensity Objects (%)", "setting": "[6]", "result": 0, "unit": "%"}, {"measurement": "Population Mitotic Cells (%)", "setting": "[6]", "result": "46.59% and 51.43%"}, {"measurement": "Population Normal (%)", "setting": "[6]", "result": 100, "unit": "%"}, {"measurement": "Population Pyknosed Nuclei (%)", "setting": "[6]", "result": "9.51% and 11.63%"}]}, {"smiles": "Cl.Cl.N#Cc1ccc(O[C@@H]2c3ccccc3C[C@H]2N2CCC[C@@H](N)C2)c(Cl)c1", "values": [{"measurement": "Population Apoptotic (%)", "setting": "[1]", "result": "27.27% and 23.68%"}, {"measurement": "Population Fragmented Nuclei (%)", "setting": "[1]", "result": "3.65% and 1.32%"}, {"measurement": "Population Healthy Nuclei (%)", "setting": "[1]", "result": "79.64% and 73.51%"}, {"measurement": "Population Hoechst High Intensity Objects (%)", "setting": "[1]", "result": 0, "unit": "%"}, {"measurement": "Population Membrane Permeable-Phenotype (%)", "setting": "[1]", "result": "24.05% and 54.05%"}, {"measurement": "Population Mitotic Cells (%)", "setting": "[1]", "result": "72.73% and 76.32%"}, {"measurement": "Population Normal (%)", "setting": "[1]", "result": 100, "unit": "%"}, {"measurement": "Population Pyknosed Nuclei (%)", "setting": "[1]", "result": "16.72% and 25.17%"}, {"measurement": "Population Tubulin-Different-Phenotype (%)", "setting": "[1]", "result": "57.25% and 71.17%"}, {"measurement": "Total Cell Count", "setting": "[1]", "result": "329 and 151"}, {"measurement": "Population Apoptotic (%)", "setting": "[2]", "result": "46.21% and 25.32%"}, {"measurement": "Population Fragmented Nuclei (%)", "setting": "[2]", "result": "4.14% and 2.88%"}, {"measurement": "Population Healthy Nuclei (%)", "setting": "[2]", "result": "56.8% and 40.29%"}, {"measurement": "Population Hoechst High Intensity Objects (%)", "setting": "[2]", "result": 0, "unit": "%"}, {"measurement": "Population Membrane Permeable-Phenotype (%)", "setting": "[2]", "result": "11.98% and 32.14%"}, {"measurement": "Population Mitochondria Different-Phenotype (%)", "setting": "[2]", "result": "63.54% and 89.29%"}, {"measurement": "Population Mitotic Cells (%)", "setting": "[2]", "result": "53.79% and 74.68%"}, {"measurement": "Population Normal (%)", "setting": "[2]", "result": 100, "unit": "%"}, {"measurement": "Population Pyknosed Nuclei (%)", "setting": "[2]", "result": "39.05% and 56.83%"}, {"measurement": "Population Tubulin-Different-Phenotype (%)", "setting": "[2]", "result": "88.02% and 89.29%"}, {"measurement": "Total Cell Count", "setting": "[2]", "result": "338 and 139"}, {"measurement": "Population Apoptotic (%)", "setting": "[3]", "result": "47.5% and 39.47%"}, {"measurement": "Population Fragmented Nuclei (%)", "setting": "[3]", "result": "2.74% and 2.58%"}, {"measurement": "Population Healthy Nuclei (%)", "setting": "[3]", "result": "77.31% and 72.9%"}, {"measurement": "Population Hoechst High Intensity Objects (%)", "setting": "[3]", "result": 0, "unit": "%"}, {"measurement": "Population Membrane Permeable-Phenotype (%)", "setting": "[3]", "result": "19.35% and 35.4%"}, {"measurement": "Population Mitotic Cells (%)", "setting": "[3]", "result": "52.5% and 60.53%"}, {"measurement": "Population Normal (%)", "setting": "[3]", "result": 100, "unit": "%"}, {"measurement": "Population Pyknosed Nuclei (%)", "setting": "[3]", "result": "19.95% and 24.52%"}, {"measurement": "Population Tubulin-Different-Phenotype (%)", "setting": "[3]", "result": "32.58% and 69.03%"}, {"measurement": "Total Cell Count", "setting": "[3]", "result": "401 and 155"}, {"measurement": "Population Apoptotic (%)", "setting": "[4]", "result": "64.9% and 68.09%"}, {"measurement": "Population Fragmented Nuclei (%)", "setting": "[4]", "result": "3.82% and 4.96%"}, {"measurement": "Population Healthy Nuclei (%)", "setting": "[4]", "result": "51.76% and 28.37%"}, {"measurement": "Population Hoechst High Intensity Objects (%)", "setting": "[4]", "result": 0, "unit": "%"}, {"measurement": "Population Membrane Permeable-Phenotype (%)", "setting": "[4]", "result": "9.09% and 12.5%"}, {"measurement": "Population Mitochondria Different-Phenotype (%)", "setting": "[4]", "result": "73.3% and 92.5%"}, {"measurement": "Population Mitotic Cells (%)", "setting": "[4]", "result": "35.1% and 31.91%"}, {"measurement": "Population Normal (%)", "setting": "[4]", "result": 100, "unit": "%"}, {"measurement": "Population Pyknosed Nuclei (%)", "setting": "[4]", "result": "44.41% and 66.67%"}, {"measurement": "Population Tubulin-Different-Phenotype (%)", "setting": "[4]", "result": "88.64% and 90%"}, {"measurement": "Total Cell Count", "setting": "[4]", "result": "340 and 141"}, {"measurement": "Population Apoptotic (%)", "setting": "[5]", "result": "60.55% and 72.41%"}, {"measurement": "Population Fragmented Nuclei (%)", "setting": "[5]", "result": "2.44% and 3.43%"}, {"measurement": "Population Healthy Nuclei (%)", "setting": "[5]", "result": "79.8% and 63.43%"}, {"measurement": "Population Hoechst High Intensity Objects (%)", "setting": "[5]", "result": 0, "unit": "%"}, {"measurement": "Population Mitotic Cells (%)", "setting": "[5]", "result": "39.45% and 27.59%"}, {"measurement": "Population Normal (%)", "setting": "[5]", "result": 100, "unit": "%"}, {"measurement": "Population Pyknosed Nuclei (%)", "setting": "[5]", "result": "17.75% and 33.14%"}, {"measurement": "Population Apoptotic (%)", "setting": "[6]", "result": "73.29% and 91.21%"}, {"measurement": "Population Fragmented Nuclei (%)", "setting": "[6]", "result": "7.46% and 4.9%"}, {"measurement": "Population Healthy Nuclei (%)", "setting": "[6]", "result": "56.22% and 31.47%"}, {"measurement": "Population Hoechst High Intensity Objects (%)", "setting": "[6]", "result": "0% and 0.69%"}, {"measurement": "Population Membrane Permeable-Phenotype (%)", "setting": "[6]", "result": "5.75% and 15.56%"}, {"measurement": "Population Mitochondria Different-Phenotype (%)", "setting": "[6]", "result": "52.21% and 86.67%"}, {"measurement": "Population Normal (%)", "setting": "[6]", "result": "100% and 99.31%"}, {"measurement": "Population Pyknosed Nuclei (%)", "setting": "[6]", "result": "36.32% and 63.64%"}, {"measurement": "Population Tubulin-Different-Phenotype (%)", "setting": "[6]", "result": "66.37% and 84.44%"}, {"measurement": "Total Cell Count", "setting": "[6]", "result": "402 and 144"}]}]}
